The subject of assay [1] is Cricetinae gen. sp. Description: (§1) Local subcutaneous administration (1 mg); Expressed as weight (mg). Format: functional. In outline:
(§2)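 Male hamsters (100–110 g), castrated 7 days earlier, in groups of four. […] Test compound in 20 μL ethanol was applied daily to the right flank organ, and the contralateral organ received ethanol only. Animals were killed 24 h after the last treatment, and flank organs and prostate were weighed. Results are mean ± SEM.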

In assay [2] the test system is Cricetinae gen. sp. Described as §1. Format: functional. A digest of the protocol:
as §2
This is another data set of the same source.

In assay [3] the test system is Cricetinae gen. sp. Description: Local activity of untreated flank organ in hamster; Expressed as weight (mg). Format: functional. In outline: as §2
For assay [4], the system named is Cricetinae gen. sp. Description: Tocal activity of untreated flank organ in hamster; Expressed as weight (mg). The format is functional. A digest of the protocol: as §2
Assay [5] has as its system Cricetinae gen. sp. Description: (§3) Local subcutaneous administration (200 ug); Expressed as weight (mg). Format: functional. In outline:
as §2

Assay [6] concerns Cricetinae gen. sp. Description: (§4) Tocal subcutaneous administration (1 mg); Expressed as weight (mg). Format: functional. A digest of the protocol:
as §2

For assay [7], the system named is Cricetinae gen. sp. The assay is described as §4. Format: functional. A digest of the protocol: as §2
The source holds these as a separate data set.

The subject of assay [8] is Cricetinae gen. sp. Description: (§5) Tocal subcutaneous administration (40 ug); Expressed as weight (mg). The format is functional. A digest of the protocol: as §2
For assay [9], the system named is Cricetinae gen. sp. Description: (§6) Tocal subcutaneous administration (200 ug); Expressed as weight (mg). The format is functional. A digest of the protocol:
as §2

For assay [10], the system named is Cricetinae gen. sp. The description is as §6. The format is functional. A digest of the protocol: as §2
This is another data set of the same source.

The test system of assay [11] is Cricetinae gen. sp. The assay is described as §5. The format is functional. A digest of the protocol:
as §2
This is another data set of the same source.

The test system of assay [12] is Cricetinae gen. sp. The assay is described as §3. Format: functional. A digest of the protocol:
as §2
This is another data set of the same source.

Assay [13] concerns Rattus norvegicus. As to the kind of experiment: In Vivo inhibition against increase in immature castrated rat seminal vesicles weight on subcutaneous administration of testosterone propionate at dose 5 mg/kg. Format: functional.
For assay [14], the system named is Rattus norvegicus. Description: In vivo percent increase in rat prostate weight on subcutaneous administration of testosterone propionate along with compound at dose 5 mg/day; Expressed as percent inhibition of weight increase, mg. The format is functional, Prostate gland. In outline:
(§7)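 Immature male rats (70 g), castrated 24 h earlier, in groups of five. […] Controls received vehicle only (sesame oil with 5% benzyl alcohol). Rats were killed 24 h after the last dose, and prostate and seminal vesicles were excised and weighed.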

The test system of assay [15] is Rattus norvegicus. Description: In vivo percent increase rat seminal vesicles weight on subcutaneous administration of testosterone propionate along with compound at dose 5 mg/day; Expressed as percent inhibition of weight increase, mg. The format is functional. A digest of the protocol:
as §7

In assay [16] the test system is Rattus norvegicus. As to the kind of experiment: In vivo percent increase in rat prostate weight on subcutaneous administration of testosterone propionate along with compound at dose 1 mg/day; Expressed as percent inhibition of weight increase, mg. Format: functional, Prostate gland.
The subject of assay [17] is Rattus norvegicus. Description: In vivo percent increase in rat seminal vesicles weight on subcutaneous administration of testosterone propionate along with compound at dose 1 mg/day; Expressed as percent inhibition of weight increase, mg. The format is functional.
Assay [18] has as its system Cricetinae gen. sp. As to the kind of experiment: (§8) Local subcutaneous administration (125 ug); Expressed as weight (mg). Format: functional. A digest of the protocol: as §2
The subject of assay [19] is Cricetinae gen. sp. Described as §8. The format is functional. A digest of the protocol:
as §2
This is another data set of the same source.

Several values for one entry are separate records, joined by “and”; a condition that tells them apart may be missing. Equal entries are not always repeated.

Take `CCC(=O)O[C@H]1CC[C@H]2[C@@H]3CCC4=CC(=O)CC[C@]4(C)[C@H]3CC[C@]12C.CCC1=C2CCC3(C)C(O)CCC3C2CCC1=O`: the Weight with Cricetinae gen. sp. [1] is given as 27.8 mg; with Cricetinae gen. sp. [2], 134 mg; with Cricetinae gen. sp. [3] it was 34.8 mg.
For `CC1=C2CCC3(C)C(O)CCC3C2CCC1=O.CCC(=O)O[C@H]1CC[C@H]2[C@@H]3CCC4=CC(=O)CC[C@]4(C)[C@H]3CC[C@]12C`, the Weight in the assay with Cricetinae gen. sp. [1] came to 36.8 mg; with Cricetinae gen. sp. [2], 144 mg; in the assay on Cricetinae gen. sp. [3] it was 37.3 mg.
Turning to `CCC(=O)O[C@H]1CC[C@H]2[C@@H]3CCC4=CC(=O)CC[C@]4(C)[C@H]3CC[C@]12C.CCC1=C2CCC3(C)C(OC(C)=O)CCC3C2CCC1=O`, the Weight was 46.2 mg and 42.9 mg and 46.8 mg with Cricetinae gen. sp. [4]; 22.8 mg in the assay with Cricetinae gen. sp. [5]; 16.8 mg in the assay with Cricetinae gen. sp. [1]; 24.8 mg in the assay on Cricetinae gen. sp. [6]; 143 mg with Cricetinae gen. sp. [2]; 111 mg with Cricetinae gen. sp. [7]. Also, the Weight was 125 mg in the assay with Cricetinae gen. sp. [8]; 108 mg in the assay with Cricetinae gen. sp. [9]; 31.1 mg in the assay on Cricetinae gen. sp. [10]; 31.7 mg and 33 mg in the assay with Cricetinae gen. sp. [3]; 38.9 mg with Cricetinae gen. sp. [11]; 145 mg in the assay on Cricetinae gen. sp. [12].
Consider `CC1(C)C(=O)CCC2C1CCC1(C)C(O)CCC21.CCC(=O)O[C@H]1CC[C@H]2[C@@H]3CCC4=CC(=O)CC[C@]4(C)[C@H]3CC[C@]12C`, for which the Weight in the assay on Cricetinae gen. sp. [1] turned out to be 28.4 mg; with Cricetinae gen. sp. [2], 135 mg; with Cricetinae gen. sp. [3] it was 36.7 mg.
Regarding `CCC(=O)O[C@H]1CC[C@H]2[C@@H]3CCC4=CC(=O)CC[C@]4(C)[C@H]3CC[C@]12C.CCC12CCC3=C(C)C(=O)CCC3C1CCC2O`, the Weight with Cricetinae gen. sp. [1] was 31.9 mg; with Cricetinae gen. sp. [2], 137 mg; in the assay with Cricetinae gen. sp. [3], 35.2 mg.
On to `CC1(C)C(=O)CCC2C1CCC1(C)C(O)CCC21` (stereo unspecified), for which, in the assay with Rattus norvegicus [13], the “Inhibition of increase in weight” value is recorded as 63%. The Inhibition – broadly, the change of the read-out against control, counted positive when it falls – in the assay with Rattus norvegicus [14] is reported as 49%.
`CC1=C2CCC3(C)C(O)CCC3C2CCC1=O` (stereo unspecified): the “Inhibition of increase in weight” value in the assay with Rattus norvegicus [13] was 54%. Moreover, the Inhibition in the assay on Rattus norvegicus [14] came out at 27%.
Turning to `CCC1=C2CCC3(C)C(OC(C)=O)CCC3C2CCC1=O` (stereo unspecified), the Inhibition in the assay with Rattus norvegicus [15] and with Rattus norvegicus [14] was 50% each time.
As to `CC1=C2C=CC3(C)C(O)CCC3C2CCC1=O` (stereo unspecified), in the assay on Rattus norvegicus [13], the “Inhibition of increase in weight” value stood at 45%. Besides, the Inhibition in the assay on Rattus norvegicus [14] is listed as 25%.
As to `CCC12CCC3=C(C)C(=O)CCC3C1CCC2O` (stereo unspecified), the “Inhibition of increase in weight” value in the assay with Rattus norvegicus [13] is listed as 50%. Further, the Inhibition in the assay with Rattus norvegicus [14] turned out to be 10%.
Taken in the same sequence, the figures for `CCC1=C2CCC3(C)C(O)CCC3C2CCC1=O` (stereo in doubt; 5c) were 73% and 59%.
Turning to `CC(=O)O[C@]1(C(C)=O)CC[C@H]2[C@@H]3C=C(Cl)C4=CC(=O)[C@@H]5C[C@@H]5[C@]4(C)[C@H]3CC[C@@]21C` [CYPROTERONE ACETATE], the Inhibition came to 90% in the assay on Rattus norvegicus [16] and 73% with Rattus norvegicus [17].
Take `CCC(=O)O[C@H]1CC[C@H]2[C@@H]3CCC4=CC(=O)CC[C@]4(C)[C@H]3CC[C@]12C` [TESTOSTERONE PROPIONATE]: the Weight was 37.6 mg and 48.5 mg with Cricetinae gen. sp. [18]; 37.6 mg and 49.4 mg in the assay with Cricetinae gen. sp. [3]; 165 mg and 171 mg in the assay on Cricetinae gen. sp. [19].
